Test results from ChEMBL document CHEMBL3244133, “Synthesis and biological activities of some uronic acids, uronates, uronamides, and urononitriles of pyrimidine nucleosides” (J Med Chem, 1978).
Active and inactive are the calls of the source. No cut-off for these calls is given here.

Tests used:
Lacticaseibacillus casei = test: Inhibition of Lactobacillus casei deoxythymidylate synthetase at 250 uM
L1210 = test: Inhibition of deoxythymidylate synthetase in mouse L1210 cells at 250 uM; assay type: cell-based
[1] = Competitive inhibition of HSV-1 pyrimidine deoxythymidine kinase using 2-[14C]deoxythymidine as substrate; set-up: species or system Human alphaherpesvirus 1
Method in brief: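 HSV-1 encoded pyrimidine deoxyribonucleoside kinase, purified from LMTK⁻ cells. Assay at 37 °C in 50 mM Tris pH 7.8 with 3 mM ATP·Mg²⁺, 0.3 mg/mL BSA, 0.3 mM 2-mercaptoethanol and 2% glycerol. Substrate was varied [2-¹⁴C]deoxythymidine plus analogue. Reaction was started with enzyme; aliquots were taken over time and phosphorylated product measured. Ki came from double-reciprocal plots.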

Enterococcus faecium [2] = test: Antimicrobial activity against Streptococcus faecium assessed as concentration required for maximum growth inhibition after 15 to 17 hrs by turbidity assay; assay type: functional
Method in brief: (§1)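 S. faecium (ATCC 8043), washed and resuspended in saline to 100 Klett units, then diluted 10-fold as inoculum. Test compound was added to basal medium with deoxythymidine (7 μM final) or folic acid (4.53 nM final). Incubation was 15-17 h at 37 °C. Growth was taken as the turbidity change before versus after incubation, read on a Klett colorimeter with a red filter (640-700 nm).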

[3] = Retention time of the compound by liquid chromatography; assay type: physicochemical
Method in brief: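 Reverse-phase HPLC with a methanol-water gradient, separating uronic acids from the parent pyrimidine bases and nucleosides.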

CCRF S-180 [4] = test: Cytotoxicity against mouse S180 cells at 5 uM after 18 to 42 hrs relative to control; assay type: functional
[5] = Antiviral activity against HSV1 CL101 infected in African green monkey Vero cells assessed as inhibition of plaque formation at 200 uM after 40 hrs relative to control; assay type: functional, Herpes simplex virus (type 1 / strain CL101); settings: Human alphaherpesvirus 1, Vero
Enterococcus faecium [6] = test: Antimicrobial activity against Streptococcus faecium after 15 to 17 hrs by turbidity assay; assay type: functional; settings: read-out: ED50 (the source's name); method in brief: as §1
Enterococcus faecium [7] = test: Antimicrobial activity against Streptococcus faecium assessed as growth inhibition at 400 uM after 15 to 17 hrs by turbidity assay in presence of 7 uM deoxythymidine; assay type: functional; method in brief: as §1
CCRF S-180 [8] = test: Cytotoxicity against mouse S180 cells at 400 uM after 18 to 42 hrs relative to control; assay type: functional
[9] = Antiviral activity against HSV1 CL101 infected in African green monkey Vero cells assessed as inhibition of plaque formation at 400 uM after 40 hrs relative to control; assay type: functional, Herpes simplex virus (type 1 / strain CL101); settings: Human alphaherpesvirus 1, Vero
Enterococcus faecium [10] = test: Antimicrobial activity against Streptococcus faecium assessed as growth inhibition at 400 uM after 15 to 17 hrs by turbidity assay in presence of 4.53 nM folic acid; assay type: functional; method in brief: as §1
[11] = Antiviral activity against HSV1 CL101 infected in African green monkey Vero cells assessed as inhibition of plaque formation at 0.1 uM after 40 hrs relative to control; assay type: functional, Herpes simplex virus (type 1 / strain CL101); settings: Human alphaherpesvirus 1, Vero
CCRF S-180 [12] = test: Cytotoxicity against mouse S180 cells at 0.001 uM after 18 to 42 hrs relative to control; assay type: functional
[13] = Antiviral activity against HSV1 CL101 infected in African green monkey Vero cells assessed as inhibition of plaque formation at 40 uM after 40 hrs relative to control; assay type: functional, Herpes simplex virus (type 1 / strain CL101); settings: Human alphaherpesvirus 1, Vero

SMILES: NC(=O)[C@H]1O[C@@H](n2ccc(O)nc2=O)C[C@@H]1O (stereo in doubt; 19)
- inhibition (Lacticaseibacillus casei): inactive
- inhibition (L1210): inactive

SMILES: NC(=O)[C@H]1O[C@@H](n2ccc(O)nc2=O)C[C@@H]1O (stereo in doubt)
- Ki [1]: 310 µM
- Activity (Enterococcus faecium [2]): 600 µM

SMILES: O=C(O)[C@H]1O[C@@H](n2cc(F)c(=O)[nH]c2=O)C[C@@H]1O [RIBOFURANURONIC ACID]
- inhibition (Lacticaseibacillus casei): inactive
- inhibition (L1210): inactive

SMILES: O=C(O)[C@H]1O[C@@H](n2cc(I)c(O)nc2=O)C[C@@H]1O
- Ki [1]: 4.2 µM
- Retention_time [3]: 2.97 min

SMILES: O=C(O)[C@H]1O[C@@H](n2ccc(=O)[nH]c2=O)C[C@@H]1O
- Ki [1]: 500 µM

SMILES: CC(=O)O[C@H]1C[C@H](n2cc(F)c(=O)[nH]c2=O)O[C@@H]1C(N)=O
- Ki [1]: 960 µM

SMILES: O=c1[nH]cc(F)c(=O)[nH]1 [FLUOROURACIL]
- Retention_time [3]: 5.29 min

SMILES: Nc1nc(=O)n([C@H]2C[C@H](O)[C@@H](CO)O2)cc1I [IBACITABINE]
- Retention_time [3]: 19.87 min

SMILES: Nc1ccn([C@@H]2O[C@H](CO)[C@@H](O)[C@@H]2O)c(=O)n1 [CYTARABINE]
- inhibition at 5 µM (CCRF S-180 [4]): 98%
- inhibition at 200 µM [5]: 91%
- Retention_time [3]: 2.07 min

SMILES: Nc1nc(=O)n([C@H]2C[C@H](O)[C@@H](C(=O)O)O2)cc1I
- Retention_time [3]: 3.35 min

SMILES: NC(=O)[C@H]1O[C@@H](n2cc(F)c(=O)[nH]c2=O)C[C@@H]1O
- Ki [1]: 18 µM
- inhibition (Lacticaseibacillus casei): inactive
- inhibition (L1210): inactive

SMILES: Nc1ccn([C@H]2C[C@H](O)[C@@H](CO)O2)c(=O)n1 [DOXECITINE]
- EC50 (Enterococcus faecium [6]): 50 µM

SMILES: COC(=O)[C@H]1O[C@@H](n2cc(I)c(=O)[nH]c2=O)C[C@@H]1O
- Ki [1]: 1.5 µM

SMILES: CC(=O)O[C@H]1C[C@H](n2cc(Br)c(=O)[nH]c2=O)O[C@@H]1C(N)=O
- Ki [1]: 192 µM

SMILES: Nc1ccn([C@@H]2O[C@H](C(=O)O)[C@@H](O)[C@@H]2O)c(=O)n1
- inhibition (INH) (Enterococcus faecium [7]): 0%
- inhibition at 400 µM (CCRF S-180 [8]): 76%
- inhibition at 400 µM [9]: 0%
- inhibition (INH) (Enterococcus faecium [10]): 0%
- Retention_time [3]: 2.56 min

SMILES: COC(=O)[C@H]1O[C@@H](n2cc(C)c(=O)[nH]c2=O)C[C@@H]1O
- Ki [1]: 4 µM

SMILES: O=C(O)[C@H]1O[C@@H](n2cc(Br)c(O)nc2=O)C[C@@H]1O
- Ki [1]: 2.7 µM
- Retention_time [3]: 2.56 min

SMILES: CC(=O)O[C@H]1C[C@H](n2cc(I)c(=O)[nH]c2=O)O[C@@H]1C#N
- Ki [1]: 18 µM

SMILES: O=c1[nH]c(=O)n([C@H]2C[C@H](O)[C@@H](CF)O2)cc1I
- Ki [1]: 1.5 µM

SMILES: O=c1[nH]c(=O)n([C@H]2C[C@H](O)[C@@H](CO)O2)cc1F [FLOXURIDINE]
- Ki [1]: 1.5 µM
- inhibition (INH) (Enterococcus faecium [7]): 96%
- inhibition (INH) (Enterococcus faecium [10]): 95%
- inhibition at 0.1 µM [11]: 88%
- inhibition at 0.001 µM (CCRF S-180 [12]): 95%
- Retention_time [3]: 7.93 min

SMILES: NC(=O)[C@H]1O[C@@H](n2cc(Br)c(O)nc2=O)C[C@@H]1O
- Ki [1]: 0.8 µM
- inhibition (INH) (Enterococcus faecium [7]): 0%
- inhibition at 40 µM [13]: 42%
- inhibition at 400 µM (CCRF S-180 [8]): 0%
- inhibition at 400 µM [9]: 92%
- inhibition (INH) (Enterococcus faecium [10]): 0%
